Cytotoxicity data for 95 compounds are collected here from ChEMBL document CHEMBL4513216, “Probing the Open Global Health Chemical Diversity Library for Multistage-Active Starting Points for Next-Generation Antimalarials” (ACS Infect Dis, 2020).

Each structure is given as a SMILES string.

A short description of this data set: Toxicity liver stage against HepG2, at 10uM. Particulars: human, HepG2-A16-CD81EGFP cells; read-out: INHIBITION
Format: cell-based. Further details: test concentration 10 uM, cell line HepG2-A16-CD81EGFP. Put shortly: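 Uninfected HepG2-A16-CD81EGFP cells, 3 × 10^3 per well, 1536-well, plated on prespotted compound at 10 μM final, parasite-free screening media added to match infected plates; puromycin 10 μM positive, DMSO 0.5% negative; run in parallel with 48 h PbLuc assay at 37 °C, 5% CO2; viability by CellTiter-Glo luminescence, normalized to controls.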
As for `O=C(NC[C@H]1OC[C@@H](NC2CCOCC2)[C@@H]1O)C1CCCC1`, the cytotoxicity at 10 µM was -1%.

Turning to `COCCOc1ccnc(-c2noc([C@@H]3CCCN3CC3CC3)n2)c1`, the cytotoxicity at 10 µM is -4.55%.

`O=C(C1CC1)N1CC[C@H](c2nnc(Cc3c[nH]c4ccccc34)o2)C1`: the cytotoxicity at 10 µM was found to be 4.09%.

As for `CCOC(=O)Cc1csc(NC(=O)c2ccc(=O)[nH]n2)n1`, the cytotoxicity at 10 µM was -1.23%.

Regarding `O=C(Cc1ccccc1)N1CC(=O)N(Cc2ccco2)CC(O)C1` (stereo not given), the cytotoxicity at 10 µM is -4.05%.

`CC(C)NC(=O)N1CCOC2(CCCNC2)C1` (stereo not given): the cytotoxicity at 10 µM was 4.76%.

`CCN1CC2(CCCCN2C(=O)C2CCCCC2)CC1=O` (stereo not given): the cytotoxicity at 10 µM was determined as 18.3%.

For `CCNC(=O)N1CCC2(CC1)CCn1c(-c3cccc(OC)c3)cnc12`, the cytotoxicity at 10 µM amounted to 2.81%.

As to `COCCN1CCCC12CCCN(c1ncccn1)C2` (stereo not given), the cytotoxicity at 10 µM was -6.9%.

Consider `CCOC(=O)N1CCN(C(=O)c2sc(-c3ccc(F)cc3)nc2C)CC1`, for which the cytotoxicity at 10 µM was 10.7%.

As for `Cc1cccc(C(=O)N2C[C@@H]3OCCN(C(C)C)[C@@H]3C2)n1`, the cytotoxicity at 10 µM was -9.2%.

As to `COc1ccc(C2CN(c3ncccn3)CCN2C(C)=O)cc1` (stereo not given), the cytotoxicity at 10 µM is 5.27%.

Take `Cc1cc(N(C)C)nc(C2(C)CCCN2CC(N)=O)n1` (stereo not given): the cytotoxicity at 10 µM was -2.8%.

With `COCC(=O)NC(c1ccccc1)c1ccc2c(c1)CCCO2` (stereo not given), the cytotoxicity at 10 µM was -1.83%.

With `Cc1cc(C2CCCN2Cc2nnc(-c3ccco3)o2)on1` (stereo not given), the cytotoxicity at 10 µM stood at 8.92%.

Consider `NC(=O)c1ccc(CNC(=O)NCc2cc[nH]n2)cc1`, for which the cytotoxicity at 10 µM was 12.3%.

With `CC(Cc1cccc(F)c1)C(=O)NS(=O)(=O)c1cnn(C)c1` (stereo not given), the cytotoxicity at 10 µM is 2.11%.

Turning to `CCNc1cc2c(nn1)CCN(C(=O)C1Cc3ccccc3O1)C2` (stereo not given), the cytotoxicity at 10 µM was -9.32%.

For the compound `COC1CCN(C(=O)Cn2nc(C)cc2C)CC1`, the cytotoxicity at 10 µM came out at 3.81%.

With `O=C(NCC1(N2CCOCC2)CCSC1)Nc1ccncc1` (stereo not given), the cytotoxicity at 10 µM amounted to 12.5%.

With `O=S(=O)(NCC1COc2ccccc2C1)N1CCOCC1` (stereo not given), the cytotoxicity at 10 µM is -1.5%.

Consider `COCCNC(=O)Nc1cccc(COCCOC(C)C)c1`, for which the cytotoxicity at 10 µM worked out at 6.13%.

For the compound `O=C(NC1CCC(C(=O)N2CCSCC2)CC1)N1CCOCC1` (stereo not given), the cytotoxicity at 10 µM came to 13.1%.

Consider `O=C(NC1CC1)c1nnn(-c2cccc(C(F)(F)F)c2)c1C1CC1`, for which the cytotoxicity at 10 µM came out at 4.01%.

`Cc1cc(C)n(CC2CN(Cc3cccnc3)CCO2)n1` (stereo not given): the cytotoxicity at 10 µM is -3.08%.

For `Cc1cc(C)n(C2CCCN(C(=O)c3ccc(F)c(F)c3)C2)n1` (stereo not given), the cytotoxicity at 10 µM is -4.91%.

Consider `COc1cc(F)ccc1N1CCN(Cc2nc(C)c(C)o2)CC1`, for which the cytotoxicity at 10 µM is 10.7%.

`CN(C(=O)COC1CCCCC1)C1CCN(CC2CCOC2)CC1` (stereo not given): the cytotoxicity at 10 µM was found to be 0.33%.

As for `Cc1c(C(=O)NC2(C#N)CCSC2)cnn1-c1ccccc1Cl` (stereo not given), the cytotoxicity at 10 µM was -2.06%.

For the compound `CCc1n[nH]c(=O)c(C(=O)N2CCSC(C)(C)C2)c1CC`, the cytotoxicity at 10 µM came to 18.6%.

In the case of `COC(C)(C)CNC(=O)c1cn(-c2cccc(Cl)c2F)nn1`, the cytotoxicity at 10 µM came to 8.83%.

Consider `Cc1cccc(S(=O)(=O)NCC(C)(C)CC(C)O)c1C#N` (stereo not given), for which the cytotoxicity at 10 µM is -1.37%.

Turning to `Cc1ccsc1CN(C)c1cc(N2CCCC2CO)ncn1` (stereo not given), the cytotoxicity at 10 µM was 11.7%.

As for `Cc1cc(C)cc(C(=O)N2CCN(C(=O)N(C)C)CC2(C)C)c1`, the cytotoxicity at 10 µM worked out at 1.98%.

On to `CSC(C)(C)CNC(=O)NC1CCN(C)CC1`, for which the cytotoxicity at 10 µM is 18.9%.

On to `O=C(Cc1cccs1)N1Cc2nc(COCC3CC3)oc2C1`, for which the cytotoxicity at 10 µM is 2.55%.

As to `CN(C)C(=O)C1CCC2(CCN(C(=O)Nc3cccc(F)c3)CC2)O1` (stereo not given), the cytotoxicity at 10 µM is -104%.

As to `O=C(Cc1cccnc1)N1CCCC2(CCN(CC3CCOCC3)C2)C1` (stereo not given), the cytotoxicity at 10 µM was determined as 2%.

In the case of `CCS(=O)(=O)NC[C@]12COC[C@H]1CN(Cc1cc(C)on1)C2`, the cytotoxicity at 10 µM stood at 2.34%.

Consider `CCCOc1ccc(C(=O)N2CCN3CCNC(=O)C3C2)cc1Cl` (stereo not given), for which the cytotoxicity at 10 µM is -1.65%.

For the compound `Cc1[nH]c2ccc(CNC3CCN(Cc4ccccn4)CC3)cc2c1C`, the cytotoxicity at 10 µM was 3.97%.

In the case of `Cc1cnc(NC(=O)c2cccc(CN(C)Cc3ncccc3C)c2)s1`, the cytotoxicity at 10 µM was 14.2%.

As to `COCc1ncc(CN2CCC3(CCNCC3)CC2)cn1`, the cytotoxicity at 10 µM was -139%.

As to `O=C(NC1CCCN(c2ncccn2)C1)c1cn2ccccc2n1` (stereo not given), the cytotoxicity at 10 µM was -4.38%.

On to `O=C(NCCC1CN(Cc2c[nH]cn2)CCO1)c1ccccc1O` (stereo not given), for which the cytotoxicity at 10 µM amounted to 0.423%.

For `CCN1CC2(CCC1=O)CCN(C(=O)c1ccc(C)cc1O)CC2`, the cytotoxicity at 10 µM is -0.0198%.

Turning to `CCCc1nc(C)cc(NCc2ccc(S(N)(=O)=O)cc2)n1`, the cytotoxicity at 10 µM came to 10.3%.

Turning to `Cc1csc2c(=O)n(CCSc3cnn[nH]3)cnc12`, the cytotoxicity at 10 µM is -3.61%.

On to `O=S1(=O)CCC(n2cc(C3=CCN(CCN4CCCCC4)CC3)cn2)C1` (stereo not given), for which the cytotoxicity at 10 µM was -8.29%.

`CC(C)Cc1noc(CN(C)C[C@]2(O)CCCN3CCCC[C@@H]32)n1`: the cytotoxicity at 10 µM is -2.36%.

For the compound `CCc1nc(C)sc1CN(Cc1ccncc1)C1CCN(C)CC1`, the cytotoxicity at 10 µM is 6.4%.

As for `CC(C)C(O)C1CCN(c2ccnc(C(=O)NCc3ccco3)c2)CC1` (stereo not given), the cytotoxicity at 10 µM was -0.598%.

On to `CS(=O)(=O)N1C[C@H]2CNC[C@@]2(C(=O)NCCOc2ccccc2)C1`, for which the cytotoxicity at 10 µM was determined as 2.1%.

As for `CCC[C@@H]1CN(C(=O)c2cc(-c3cccs3)n(C)n2)C[C@H]1NS(C)(=O)=O`, the cytotoxicity at 10 µM was -1.63%.

For `CC(C)(C)C(=O)N[C@H]1CC[C@H](Nc2nccc(-c3ccncc3)n2)C1`, the cytotoxicity at 10 µM was 5.05%.

Consider `O=C1NCCN2CCN(C(=O)Nc3ccc(-c4ccccc4)cc3)CC12` (stereo not given), for which the cytotoxicity at 10 µM is -119%.

As to `CCc1nc(C)c(CN2CCOC(Cc3cccc4ccccc34)C2)[nH]1` (stereo not given), the cytotoxicity at 10 µM was -5.54%.

On to `NC(=O)NCCC(=O)N1CCC(c2cc(-c3ccccc3Cl)n[nH]2)CC1`, for which the cytotoxicity at 10 µM is -6.67%.

`Cc1ccccc1CN(CCN(C)C)C(=O)c1ccc2nccn2c1`: the cytotoxicity at 10 µM was -2.36%.

For the compound `NCc1n[nH]c(=O)n1-c1cccc(Cl)c1Cl`, the cytotoxicity at 10 µM is -0.994%.

For `CC(C)c1ccc(CN2CCC(CNS(=O)(=O)C3CC3)C2)cc1` (stereo not given), the cytotoxicity at 10 µM is -1.37%.

In the case of `Cn1cccc1-c1cc(C(=O)N2CCCC2c2ccc(C(N)=O)s2)[nH]n1` (stereo not given), the cytotoxicity at 10 µM was -1.33%.

Consider `Clc1cccc2c3c([nH]c12)CCN(Cc1cc2n(n1)CCCNC2)C3`, for which the cytotoxicity at 10 µM was -17.1%.

For the compound `O=c1c2ccccc2ncn1Cc1cc(C2CC2)[nH]n1`, the cytotoxicity at 10 µM was determined as 3.8%.

Consider `O=C1CCC2(CCN(Cc3cc(F)cc(F)c3)CC2)CN1CCO`, for which the cytotoxicity at 10 µM was -11.6%.

As to `CCS(=O)(=O)N1CCC(c2nnc(CN3CCOCC3)n2C)CC1`, the cytotoxicity at 10 µM was 17%.

In the case of `Cc1nccnc1CN1CCC2(CCCN(C3CCOCC3)C2=O)C1` (stereo not given), the cytotoxicity at 10 µM was -5.44%.

As for `CN1C(=O)CC(C(=O)O)C12CCN(Cc1ccc(F)cc1Cl)CC2` (stereo not given), the cytotoxicity at 10 µM was -4.88%.

For the compound `Cn1ncc2c(N3CCN(C(N)=O)CC3)nc(C3CCCC3)nc21`, the cytotoxicity at 10 µM came out at 18.2%.

In the case of `Cc1nc(CN2CCCC(Cn3cc(CCO)nn3)C2)c[nH]1` (stereo not given), the cytotoxicity at 10 µM was -21.1%.

`O=C(CCN1CCCC1=O)NCc1cccnc1Oc1ccccc1`: the cytotoxicity at 10 µM was -7.47%.

Take `CS(=O)(=O)c1ccc(C(=O)N2CCCC(n3cccn3)C2)cc1` (stereo not given): the cytotoxicity at 10 µM was -6.98%.

As to `CCOc1ccc(Cl)c(C(=O)NCCC(=O)Nc2ccccn2)n1`, the cytotoxicity at 10 µM is -3.13%.

In the case of `Cc1nc(-c2ccsc2)ccc1C(=O)NCCN1CCN(C)CC1`, the cytotoxicity at 10 µM was -11.2%.

Turning to `CCc1noc(CNc2ccc(C(=O)N3CCCC(C)C3)cc2C)n1` (stereo not given), the cytotoxicity at 10 µM is -10.8%.

As for `Cc1ccc2oc(C(=O)N3CCCC(n4nc(C)cc4C)C3)cc2n1` (stereo not given), the cytotoxicity at 10 µM amounted to 1.25%.

`CC(O)CN1CCC(CNCc2ccccc2Br)CC1` (stereo not given): the cytotoxicity at 10 µM was -13.2%.

For the compound `Cc1ncc(CNC2CCCN(Cc3noc(C4CC4)n3)C2)s1` (stereo not given), the cytotoxicity at 10 µM is -7.7%.

As to `c1ccc(Cn2ccnc2CN2CCCC2c2noc(C3CC3)n2)cc1` (stereo not given), the cytotoxicity at 10 µM is -0.818%.

`CNc1snc(C)c1C(=O)N1CCCC(n2ccnc2C(C)C)C1` (stereo not given): the cytotoxicity at 10 µM was found to be 1.66%.

In the case of `c1nn(C2CCCCC2)cc1-c1cncn1CCCN1CCCCC1`, the cytotoxicity at 10 µM worked out at 2.37%.

As for `c1cc(CN2CCCn3cnc(COCC4CC4)c3C2)ccn1`, the cytotoxicity at 10 µM was 7.31%.

For `C[C@@H]1CN(C(=O)C2CCOCC2)C[C@]12CCN(c1cccnc1)C2=O`, the cytotoxicity at 10 µM stood at 6.95%.

Regarding `Cc1ncsc1CN1C[C@@H]2COC[C@]2(C(=O)NC(C)C)C1`, the cytotoxicity at 10 µM is -98.6%.

As to `Cc1ccc(CN2CCC3(CC2)C(=O)N(CCO)CCN3C)o1`, the cytotoxicity at 10 µM was -1.63%.

For `CC(C)COCc1cncc2c1CCN(C(=O)c1cscn1)C2`, the cytotoxicity at 10 µM was -108%.

With `O=C(c1nc2c(o1)CN(CC1CC1)C2)N1CCCC1`, the cytotoxicity at 10 µM is -163%.

Turning to `COCCNC(=O)[C@H]1C[C@@H]2CCN(c3nncs3)C[C@H]2O1`, the cytotoxicity at 10 µM is -2.12%.

Turning to `Cc1noc(C)c1C(=O)N1C[C@@H]2COC[C@]2(COc2ccccn2)C1`, the cytotoxicity at 10 µM turned out to be 2.47%.

On to `Cc1ccc(CN2CC[C@H]3CO[C@H](CN(C)Cc4ccco4)[C@H]3C2)s1`, for which the cytotoxicity at 10 µM was 4.74%.

As for `c1cnc(N2CCCn3nnc(COCC4CC4)c3C2)nc1`, the cytotoxicity at 10 µM was -4.97%.

For the compound `Cc1noc([C@@]23CCO[C@@H]2CCN(Cc2scnc2C)C3)n1`, the cytotoxicity at 10 µM was -111%.

Take `O=C(N[C@@H]1CN(Cc2ccccn2)[C@@H]2COC[C@@H]21)C1CCC1`: the cytotoxicity at 10 µM came to 8.67%.

Regarding `CO[C@@H]1CC[C@H]2[C@H]1OCCN2Cc1ccccn1`, the cytotoxicity at 10 µM was found to be 1.06%.

Regarding `C1CC(CN2C[C@@H]3CC[C@H]2CN(Cc2noc(C4CCCC4)n2)C3)C1`, the cytotoxicity at 10 µM was -15.6%.
